# Source: ChEMBL document CHEMBL1127388, “Synthesis and structure-activity relationships in a series of antiinflammatory corticosteroid analogues, halomethyl androstane-17 beta-carbothioates and -17 beta-carboselenoates” (1994)
# Tests used:
# Assay type in all cases: functional
# Homo sapiens = species on record: Homo sapiens; assay: Tested for human vasoconstrictor activity relative to fluocinolone acetonide (100)
# Mus musculus [1] = assay: Systemic corticosteroid activity after topical application relative to fluocinolone acetonide in mice.
# Outline: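 Mice (25–30 g), nine groups of 10, given topical steroid in acetone daily for seven consecutive days; reference fluocinolone acetonide daily doses 0.47, 1.9, 7.5 and 30 µg; vehicle controls. Day after last dose, Et₂O vapor stress 1 min, re-anaesthetised with Et₂O; blood of two mice pooled; plasma corticosterone read fluorimetrically; potency from log daily dose vs corticosterone.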
# Mus musculus [2] = assay: Topical anti-inflammatory activity relative to fluocinolone acetonide in mice.
# Outline: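 Croton oil ear test in mice (22–28 g), nine groups of 10; steroid dissolved in croton oil (2 vol)/EtOH (20)/Et₂O (78), 0.02 mL to inner aspect of both ears; reference doses 0.015, 0.06, 0.25, 1 µg; untreated-oil controls; ears weighed after 6 h; potency from log dose vs ear weight.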
# Rattus norvegicus [3] = assay: Topical anti-inflammatory activity relative to fluocinolone acetonide in rats.
# Outline: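 Modified Tonelli croton oil ear test: rats (54–70 g), 7 groups of 10; graded steroid doses in croton oil (5 vol)/EtOH (20)/Et₂O (75), 0.04 mL to inner aspect of both ears (reference 0.06, 0.25, 1 µg); control gets unmedicated oil. After 6 h, CO₂ kill, ears weighed separately; relative potency by ANOVA on log dose and ear weight.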
# Rattus norvegicus [4] = assay: Systemic corticosteroid activity after topical application relative to fluocinolone acetonide in rats.
# Outline: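 Rats (170–200 g), seven groups of six, fur clipped, ca. 2 cm² dorsal area dosed once daily for seven days with steroid in acetone (0.02 mL; reference 0.5, 2, 8 µg). Day after final dose: Et₂O stress 1 min, 20 min later pentobarbitone i.p., cardiac blood; fluorimetric plasma corticosterone or adrenal weights; potency from log daily dose.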
SMILES,Activity (Homo sapiens),Activity (Mus musculus [1]),Activity (Mus musculus [2]),Activity (Rattus norvegicus [3]),Activity (Rattus norvegicus [4])
C=C1CC2C3C[C@H](F)C4=CC(=O)C=C[C@]4(C)[C@@]3(F)[C@@H](O)C[C@]2(C)[C@@]1(OC(=O)CC)C(=O)SCCl (stereo partly specified),170,>100,108,,
CCC(=O)O[C@]1(C(=O)SCCl)[C@@H](C)CC2C3CCC4=CC(=O)C=C[C@]4(C)[C@@]3(F)[C@@H](O)C[C@@]21C (stereo partly specified),1469,44,41,36,0.9
CCC(=O)O[C@]1(C(=O)SCF)[C@H](C)C[C@H]2[C@@H]3C[C@H](F)C4=CC(=O)C=C[C@]4(C)[C@@]3(F)[C@@H](O)C[C@@]21C [FLUTICASONE PROPIONATE],945,1,113,85,1.5
CCC(=O)O[C@]1(C(=O)SCCl)[C@H](C)CC2C3C[C@H](F)C4=CC(=O)C=C[C@]4(C)[C@@]3(F)[C@@H](O)C[C@@]21C (stereo partly specified),124,0.04,56,29,<0.02
CCC(=O)O[C@]1(C(=O)SCF)[C@@H](C)CC2C3CCC4=CC(=O)C=C[C@]4(C)[C@@]3(F)[C@@H](O)C[C@@]21C (stereo partly specified),1262,450,89,39,13
CCC(=O)O[C@]1(C(=O)SCF)CCC2C3C[C@H](F)C4=CC(=O)C=C[C@]4(C)[C@H]3[C@@H](O)C[C@@]21C (stereo partly specified),697,>200,56,97,
CC(=O)O[C@]1(C(=O)SCF)[C@@H](C)CC2C3CCC4=CC(=O)C=C[C@]4(C)[C@@]3(F)[C@@H](O)C[C@@]21C (stereo partly specified),1388,,67,40,13.5
CCC(=O)O[C@]1(C(=O)SCCl)CCC2C3CCC4=CC(=O)C=C[C@]4(C)[C@@]3(F)[C@@H](O)C[C@@]21C (stereo partly specified),916,100,20,,
C=C1CC2C3CCC4=CC(=O)C=C[C@]4(C)[C@@]3(F)[C@@H](O)C[C@]2(C)[C@@]1(OC(=O)CC)C(=O)SCF (stereo partly specified),1497,44,41,20,2.5
CCC(=O)O[C@]1(C(=O)SCI)[C@@H](C)CC2C3CCC4=CC(=O)C=C[C@]4(C)[C@@]3(F)[C@@H](O)C[C@@]21C (stereo partly specified),41,,,,
C=C1CC2C3CCC4=CC(=O)C=C[C@]4(C)[C@@]3(F)[C@@H](O)C[C@]2(C)[C@@]1(OC(=O)CC)C(=O)[Se]C (stereo partly specified),187,,27,19,<0.2
CCCC(=O)O[C@]1(C(=O)SCCl)[C@@H](C)CC2C3CCC4=CC(=O)C=C[C@]4(C)[C@@]3(F)[C@@H](O)C[C@@]21C (stereo partly specified),143,,,,
CCC(=O)O[C@]1(C(=O)SCF)[C@@H](C)CC2C3CCC4=CC(=O)C=C[C@]4(C)[C@H]3[C@@H](O)C[C@@]21C (stereo partly specified),800,,50,44,5.1
CC1(C)O[C@@H]2C[C@H]3[C@@H]4C[C@H](F)C5=CC(=O)C=C[C@]5(C)[C@@]4(F)[C@@H](O)C[C@]3(C)[C@]2(C(=O)CO)O1 [FLUOCINOLONE ACETONIDE],100,100,100,100,100
C=C1CC2C3CCC4=CC(=O)C=C[C@]4(C)[C@@]3(F)[C@@H](O)C[C@]2(C)[C@@]1(OC(=O)CC)C(=O)SCCl (stereo partly specified),365,2,42,12,0.8
C=C1CC2C3CCC4=CC(=O)C=C[C@]4(C)[C@@]3(F)[C@@H](O)C[C@]2(C)[C@@]1(OC(=O)CC)C(=O)[Se]CCl (stereo partly specified),200,2,40,16,
CCC(=O)O[C@]1(C(=O)SCF)[C@H](C)CC2C3CCC4=CC(=O)C=C[C@]4(C)[C@@]3(F)[C@@H](O)C[C@@]21C (stereo partly specified),653,,,,
CCCC(=O)O[C@]1(C(=O)SCF)[C@H](C)CC2C3C[C@H](F)C4=CC(=O)C=C[C@]4(C)[C@@]3(F)[C@@H](O)C[C@@]21C (stereo partly specified),299,0.7,55,55,
CCC(=O)O[C@]1(C(=O)SCBr)[C@@H](C)CC2C3CCC4=CC(=O)C=C[C@]4(C)[C@@]3(F)[C@@H](O)C[C@@]21C (stereo partly specified),254,,,,
CC(=O)O[C@]1(C(=O)SCF)[C@H](C)CC2C3C[C@H](F)C4=CC(=O)C=C[C@]4(C)[C@@]3(F)[C@@H](O)C[C@@]21C (stereo partly specified),392,2.9,76,88,3
CCC(=O)O[C@]1(C(=O)SCCl)[C@@H](C)CC2C3CCC4=CC(=O)C=C[C@]4(C)[C@H]3[C@@H](O)C[C@@]21C (stereo partly specified),295,,27,29,1.4
C=C1CC2C3C[C@H](F)C4=CC(=O)C=C[C@]4(C)[C@@]3(F)[C@@H](O)C[C@]2(C)[C@@]1(OC(=O)CC)C(=O)SCF (stereo partly specified),1048,>100,197,,
CCC(=O)O[C@]1(C(=O)SCF)CCC2C3CCC4=CC(=O)C=C[C@]4(C)[C@@]3(F)[C@@H](O)C[C@@]21C (stereo partly specified),1984,149,63,39,1.5
CC(=O)O[C@]1(C(=O)SCCl)[C@@H](C)CC2C3CCC4=CC(=O)C=C[C@]4(C)[C@@]3(F)[C@@H](O)C[C@@]21C (stereo partly specified),544,14.7,59,24,0.5
